# Assay outcomes as filed in PubChem BioAssay.
# Diaph act CS: diaphorase activation or chemical reduction counter-screen | actives 0.005% (n = 190,000) | activation factor at 20 µM | Diaphorase/resazurin coupled assay, resorufin fluorescence, 16 min; active compounds read high; 1 = vehicle wells, 0 = NADH-free wells | AID 1229;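 active means diaphorase activity raised at least twofold by the compound at 20 µM; inactive means activation factor below 2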
#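 System – purified diaphorase enzyme from Clostridium kluyveri · Input – enzyme 0.07 U/mL final · Also added – final NADH 0.114 mM, resazurin 0.1 mM · Measured by – fluorescence of resorufin, 544 nm excitation, 590 nm emission · Timing – 16 min enzyme reaction, ambient temperature · Measure – resorufin increase flagging diaphorase activators or reducers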
# G6PDH CS: inhibits Leuconostoc G6PDH, flagging false hits in G6PDH-based assays; inhibition, % at 5 µM; actives 0.12% (n = 200,000); Purified L. mesenteroides G6PDH, diaphorase/resazurin coupled fluorescence, 45 min
# WT yeast gro inh: growth inhibition of WT yeast, mitochondrial fusion screen. inhibition, % at 10 µM. mitochondrial fusion phenotypic screen, WT strain. actives 2.1% (n = 190,000). AID 1362; in the data active means inhibition above about 58%; tested in S. cerevisiae
# L major viab: reduces viability of Leishmania major promastigotes; resazurin fluorescence viability; inhibition, % at 10 µM; actives 9% (n = 200,000);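 further: promastigotes grown with compound for 44 hours at 28 °C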
# Diaph inh CS: inhibits diaphorase or chemically oxidizes, flagging diaphorase assay artifacts | diaphorase resazurin-to-resorufin fluorescence, NADH, 16 min; bacterial (C. kluyveri) enzyme, not human | inhibition, % at 20 µM | AID 1217 | actives 0.69% (n = 190,000);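 active means primary screen inhibition at 20 µM above a set limit, cut at about 50% in these data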
#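 Assay system: diaphorase enzyme from Clostridium kluyveri; Input: enzyme working solution with 0.14 U/mL diaphorase; Timing: 16 min at room temperature; Technique: resorufin fluorescence, excitation 544 nm, emission 590 nm; Benchmarks: positive control minus NADH, DMSO neutral control.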
# Numbers stand for hits; i = inactive; nt = not tested or not shown. Compounds with a hit are over-represented: about 11% of the library has one in this group of screens. Unless noted, no stated cut-off is given here; in the data, active means inhibition above about 50%; inactive means the rest.
SMILES,Diaph act CS,G6PDH CS,WT yeast gro inh,L major viab,Diaph inh CS
CC(C)(C)c1nc(NC(=O)Nc2ccccc2)sc1Br,i,i,59.2,i,i
O=C(Cn1c(C(=O)N2CCN(C3CCCCC3)CC2)cc2sccc21)c1ccccc1,i,i,i,81.1,i
Cn1c(CN2CCN(C(=O)c3ccccc3)CC2)nc2cc([N+](=O)[O-])ccc21,i,i,i,51.4,i
O=C(CC1(O)C(=O)Nc2cc(Cl)cc(Cl)c21)c1ccccc1O (stereo not drawn),i,i,i,i,i
O=[N+]([O-])c1ccc(N/N=C/c2sc(N3CCOCC3)nc2-c2ccccc2)c(S(=O)(=O)Nc2ccc(Cl)cc2)c1,i,i,i,65.7,i
CCSc1nnc(NC(=O)CCc2ccc(OC)cc2)s1,i,i,i,i,i
O=C(Oc1ccc(Cl)c2cccnc12)C12CC3CC(CC(C3)C1)C2,i,i,i,i,i
O=C(CNc1cccc2ccccc12)N/N=C/c1ccc([N+](=O)[O-])o1,i,i,i,99,i
O=[N+]([O-])c1ccn(-c2nc(-c3ccccc3)cc(C(F)(F)F)n2)n1,i,i,i,79,i
O=[N+]([O-])c1cccc(/C=N/n2c(C3CCCCC3)n[nH]c2=S)c1,i,i,i,i,i
CCCn1nnc(NC(=O)Cc2ccccc2)n1,i,i,i,i,i
CCCN1C(=O)c2ccccc2NC1c1ccc(OC)c(CSc2ccccn2)c1 (stereo not drawn),i,i,64,i,i
Cc1ccc(SCC(=O)Nc2ccc(N3CCOCC3)cc2)c(C)c1,i,i,i,i,i
O=C(C1=C[C@H](c2csc3ccccc23)C[C@H](OCc2ccc(CO)cc2)O1)N1CCN(Cc2ccccc2)CC1,i,i,96.6,i,i
Cc1ccc(NC(=O)C2c3ccccc3Oc3ccccc32)c(C)c1,i,i,i,i,i
O=C(CSc1nnc(-c2cccs2)n1-c1ccccc1)NCc1ccc2c(c1)OCO2,i,i,i,57.5,i
N#CC1=C(N)Oc2n[nH]c(-c3ccccc3)c2C1c1cccnc1 (stereo not drawn),i,i,i,i,i
COc1ccc(CCNC(=O)/C(C#N)=C/c2cccc(OCc3ccccc3)c2)cc1OC,i,i,i,99.8,i
CCn1c(SCC(=O)Nc2nc(C)c(C)s2)nc2cccnc21,i,i,i,92,i
CCC(C)Sc1cc(C)c(C#N)c2nc3ccccc3n12 (stereo not drawn),i,i,i,i,52
CCn1cc(S(=O)(=O)Nc2cc(F)ccc2C)cn1,i,i,i,i,i
Cc1[nH]n2c(=O)c3c(nc2c1-c1ccc(F)cc1)CCCC3,i,i,i,100.3,i
OCCN(CCO)CC(O)COCCC12CC3CC(CC(C3)C1)C2 (stereo not drawn),i,i,i,71,i
CCc1ccc(-c2csc(NC(=O)COC(=O)CCc3nc4ccccc4s3)n2)cc1,i,i,i,i,i
Cc1c(C(=O)NCc2ccccc2)c(-c2ccccc2)nn1-c1ccccc1,i,i,i,86,i
SMILES,Diaph act CS,G6PDH CS,WT yeast gro inh,L major viab,Diaph inh CS
CCCNC(=O)NCCC12CC3CC(CC(C3)C1)C2,i,i,i,i,i
OCCC1CN(C/C(Cl)=C/c2ccccc2)CCN1C1CCCC1 (stereo not drawn),i,i,i,89,i
CCOC(=O)N=Nc1c(O)n(CC(=O)OC)c2ccccc12,i,i,i,i,i
O=C(CN(C(=O)c1ccc2c(c1)OCCO2)c1ccccc1)NCC1CCCO1 (stereo not drawn),i,i,i,i,i
c1ccc2c(SCc3cn4ccccc4n3)nncc2c1,i,i,i,i,i
CC1=CC(C)(C)Nc2ccc(OC(=O)CN3C(=O)c4ccccc4C3=O)cc21,i,i,i,101,i
Cc1ccc(S(=O)(=O)N(CC(=O)Nc2cccc(N(C)S(C)(=O)=O)c2)c2ccc(Cl)c(Cl)c2)cc1,i,i,i,67,i
COc1cccc(CN(C(=O)Cc2c[nH]c3ccccc23)C(C(=O)NC2CCCCC2)c2ccc(C)o2)c1 (stereo not drawn),i,i,i,i,i
CCOC(=O)Cc1csc(NC(=O)C(C)(C)CC)n1,i,i,i,i,i
CC(C)CNC(=O)CCc1c[nH]c2ccccc12,i,i,i,i,i
O=C(Cn1cnc2cc([N+](=O)[O-])ccc2c1=O)NCCc1ccc(F)cc1,i,i,i,i,i
CC(C)CC(C(=O)N1CCOCC1)N1Cc2ccccc2C1=O (stereo not drawn),i,i,i,i,i
O=c1cc(N2CCCCC2)c(-c2ccccc2)nn1Cc1c(Cl)cccc1Cl,i,i,89.2,i,i
